According to ChEMBL document CHEMBL1142253, “Development of dimeric modulators for anti-apoptotic Bcl-2 proteins” (Bioorg Med Chem Lett, 2008):

How the values were obtained:
[1] = target: Apoptosis regulator Bcl-2 (Homo sapiens, UniProt P10415); experiment: Inhibition of Bak peptide binding to human recombinant Bcl2
Summary of the method: (§1)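 Fluorescence polarization competition against 50 nM fluorescein-labelled Bak peptide, in PBS pH 7.0 with 1 mM DTT. Protein set for 60% peptide complex: Bcl-2 1000 nM, Bcl-XL 880nM, Bcl-w 1200 nM. Compounds added from 3-fold DMSO stock dilutions (10 mM down). Incubation 1 h at 23 °C, read in mP, peptide-only interference subtracted. Ki fitted from FP change versus competitor concentration.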

Bcl-2-like protein 2 = target: T1, Bcl-2-like protein 2 (Homo sapiens, UniProt Q92843); experiment: Inhibition of Bak peptide binding to human recombinant Bcl-w; summary of the method: as §1
T1 sequence (Q92843 whole entry): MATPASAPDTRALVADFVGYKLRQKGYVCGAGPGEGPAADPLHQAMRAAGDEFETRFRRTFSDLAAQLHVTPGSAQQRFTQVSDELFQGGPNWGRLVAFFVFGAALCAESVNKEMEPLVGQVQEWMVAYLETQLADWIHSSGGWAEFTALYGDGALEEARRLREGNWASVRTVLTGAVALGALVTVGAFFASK

[2] = Induction of cytochrome c release from mouse liver mitochondria; type: functional
Summary of the method: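 Mouse liver mitochondria were isolated by differential centrifugation in Tris-MOPS/EGTA/sucrose buffer pH 7.4 and diluted to 1mg/ml in KCl-based buffer. They were incubated 1 hour at 30 °C with increasing compound concentrations, with DMSO kept equal, then pelleted at 13,000g for 10 minutes. Cytochrome c release was assessed, and the concentration giving 50% release was reported.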

Chain of Apoptosis regulator Bcl-2 (P10415 whole entry): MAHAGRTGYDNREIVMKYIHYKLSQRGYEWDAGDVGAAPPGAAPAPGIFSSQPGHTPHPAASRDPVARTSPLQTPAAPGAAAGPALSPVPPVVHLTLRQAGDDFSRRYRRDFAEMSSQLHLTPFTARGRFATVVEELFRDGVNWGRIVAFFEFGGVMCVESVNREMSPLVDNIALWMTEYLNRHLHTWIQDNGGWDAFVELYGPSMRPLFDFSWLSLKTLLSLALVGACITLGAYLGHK

Work on `O=C(OCCOCCOCCOC(=O)[C@H](Cc1ccccc1)N1C(=O)/C(=C/c2ccc(Br)cc2)SC1=S)[C@H](Cc1ccccc1)N1C(=O)/C(=C/c2ccc(Br)cc2)SC1=S` yielded a Ki [1] of 161 µM and a Ki (Bcl-2-like protein 2) of 88.3 µM.

For `O=C(O)[C@H](Cc1ccccc1)N1C(=O)/C(=C/c2ccc(OCCOc3ccc(/C=C4\SC(=S)N([C@@H](Cc5ccccc5)C(=O)O)C4=O)cc3)cc2)SC1=S`, the Ki [1] was 1.7 µM, the Ki (Bcl-2-like protein 2) was 1.3 µM and the IC50 [2] was 6.1 µM.

In the case of `O=C(O)[C@H](Cc1ccccc1)N1C(=O)/C(=C/c2ccc(Br)cc2)SC1=S`, the IC50 [2] is reported as 69.1 µM.

For `O=C(O)[C@H](Cc1ccccc1)N1C(=O)/C(=C/c2ccc(OCCOCCOc3ccc(/C=C4\SC(=S)N([C@@H](Cc5ccccc5)C(=O)O)C4=O)cc3)cc2)SC1=S`, the Ki [1] was 4.3 µM and the Ki (Bcl-2-like protein 2) was 2.2 µM.

`CCOC(=O)[C@H](Cc1ccccc1)N1C(=O)/C(=C/c2ccc(OCOc3ccc(/C=C4\SC(=S)N([C@@H](Cc5ccccc5)C(=O)OCC)C4=O)cc3)cc2)SC1=S` gave a Ki [1] of 226 µM and a Ki (Bcl-2-like protein 2) of 39.2 µM.

`O=C(O)[C@H](Cc1ccccc1)N1C(=O)/C(=C/c2ccc(OCCOCCOCCOc3ccc(/C=C4\SC(=S)N([C@@H](Cc5ccccc5)C(=O)O)C4=O)cc3)cc2)SC1=S` gave a Ki [1] of 21.2 µM and a Ki (Bcl-2-like protein 2) of 13.7 µM.

Molecule `CCOC(=O)[C@H](Cc1ccccc1)N1C(=O)/C(=C/c2ccc(Br)cc2)SC1=S` has a Ki [1] of 260 µM and a Ki (Bcl-2-like protein 2) of 116 µM.

Molecule `O=C(OCCOCCOC(=O)[C@H](Cc1ccccc1)N1C(=O)/C(=C/c2ccc(Br)cc2)SC1=S)[C@H](Cc1ccccc1)N1C(=O)/C(=C/c2ccc(Br)cc2)SC1=S` has a Ki [1] of over 1000 µM and a Ki (Bcl-2-like protein 2) of 99 µM.

For `O=C(O)[C@H](Cc1ccccc1)N1C(=O)/C(=C/c2ccc(OCOc3ccc(/C=C4\SC(=S)N([C@@H](Cc5ccccc5)C(=O)O)C4=O)cc3)cc2)SC1=S`, the Ki [1] was 4.3 µM and the Ki (Bcl-2-like protein 2) was 2.3 µM.

For `O=C(OCCOC(=O)[C@H](Cc1ccccc1)N1C(=O)/C(=C/c2ccc(Br)cc2)SC1=S)[C@H](Cc1ccccc1)N1C(=O)/C(=C/c2ccc(Br)cc2)SC1=S`, the Ki [1] was 243 µM and the Ki (Bcl-2-like protein 2) was 101 µM.
